{"source": "ChEMBL document CHEMBL4041496", "about": "“Natural-Based Indirubins Display Potent Cytotoxicity toward Wild-Type and T315I-Resistant Leukemia Cell Lines” (J Nat Prod, 2016)", "key": {"KCL-22 [1]": {"test_system": "KCL-22", "test": "Cytotoxicity against human KCL22 cells harboring ABL1 T315I mutant assessed as reduction in cell viability at 1 uM after 48 hrs by MTS assay", "format": "functional, cell-based", "method_in_brief": "(§1)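 Single-concentration screen: KCL-22 cells, or KCL-22 cells expressing T315I mutant Bcr-Abl, grown in RPMI-1640 with 10% FBS. Cells were seeded at 10 000/well, held overnight at 37 °C in 5% CO2, then exposed to 1 μM compound for 48 h, with DMSO as vehicle control. Viability was read by MTS tetrazolium-to-formazan conversion, absorbance 490 nm, in triplicate.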"}, "KCL-22 [2]": {"test_system": "KCL-22", "test": "Cytotoxicity against human KCL22 cells assessed as reduction in cell viability at 1 uM after 48 hrs by MTS assay", "format": "functional, cell-based", "method_in_brief": "as §1"}, "KCL-22 [3]": {"test_system": "KCL-22", "test": "Cytotoxicity against human KCL22 cells harboring ABL1 T315I mutant assessed as cell viability at 1 uM after 48 hrs by MTS assay relative to control", "format": "functional", "conditions": "for viability at 1 µM: Homo sapiens, KCL-22, 48 h, read-out: Activity", "method_in_brief": "as §1"}, "KCL-22 [4]": {"test_system": "KCL-22", "test": "Cytotoxicity against human KCL22 cells assessed as cell viability at 1 uM after 48 hrs by MTS assay relative to control", "format": "functional", "conditions": "for viability at 1 µM: Homo sapiens, KCL-22, 48 h, read-out: Activity", "method_in_brief": "as §1"}, "[5]": {"target": "Proto-oncogene tyrosine-protein kinase Src (Homo sapiens, UniProt P12931)", "sequence (P12931 2-536 limits assumed)": "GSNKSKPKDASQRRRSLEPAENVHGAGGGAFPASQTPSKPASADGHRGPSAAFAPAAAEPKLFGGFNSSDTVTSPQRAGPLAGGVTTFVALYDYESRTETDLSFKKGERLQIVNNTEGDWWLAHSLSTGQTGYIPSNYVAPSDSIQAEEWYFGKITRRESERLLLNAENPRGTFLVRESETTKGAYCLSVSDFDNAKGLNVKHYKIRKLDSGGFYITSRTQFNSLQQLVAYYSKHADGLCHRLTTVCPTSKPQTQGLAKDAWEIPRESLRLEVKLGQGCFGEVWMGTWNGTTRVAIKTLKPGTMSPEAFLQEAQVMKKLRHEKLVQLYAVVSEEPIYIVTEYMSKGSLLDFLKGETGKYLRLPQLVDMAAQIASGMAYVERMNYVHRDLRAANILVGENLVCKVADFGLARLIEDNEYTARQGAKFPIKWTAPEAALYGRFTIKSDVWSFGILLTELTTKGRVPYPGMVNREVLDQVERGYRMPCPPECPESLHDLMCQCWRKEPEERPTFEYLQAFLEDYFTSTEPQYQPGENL", "test": "Inhibition of recombinant c-Src (unknown origin) after 120 mins in presence of [33P]ATP"}, "Aurora kinase A": {"target": "T1, Aurora kinase A (Homo sapiens, UniProt O14965)", "T1 sequence (O14965 whole entry)": "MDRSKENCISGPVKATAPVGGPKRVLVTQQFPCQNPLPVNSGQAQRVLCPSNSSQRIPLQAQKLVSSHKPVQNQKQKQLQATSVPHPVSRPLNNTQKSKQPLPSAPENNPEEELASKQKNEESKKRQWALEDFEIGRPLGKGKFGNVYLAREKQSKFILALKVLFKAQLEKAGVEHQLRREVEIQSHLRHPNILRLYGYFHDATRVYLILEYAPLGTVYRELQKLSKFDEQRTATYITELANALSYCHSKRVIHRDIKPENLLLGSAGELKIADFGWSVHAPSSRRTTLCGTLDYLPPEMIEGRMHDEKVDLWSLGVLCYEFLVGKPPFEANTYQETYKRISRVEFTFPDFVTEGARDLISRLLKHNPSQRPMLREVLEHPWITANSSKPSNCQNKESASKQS", "test": "Inhibition of recombinant Aurora A (unknown origin) after 120 mins in presence of [33P]ATP"}, "[6]": {"target": "Tyrosine-protein kinase ABL1 (Homo sapiens, UniProt P00519, T315I)", "test": "Inhibition of recombinant ABL1 T315I mutant (unknown origin) after 120 mins in presence of [33P]ATP"}, "[7]": {"target": "Tyrosine-protein kinase ABL1 (Homo sapiens, UniProt P00519)", "test": "Inhibition of recombinant ABL1 (unknown origin) after 120 mins in presence of [33P]ATP"}, "[8]": {"target": "Tyrosine-protein kinase JAK2 (Homo sapiens, UniProt O60674)", "sequence (O60674 whole entry)": "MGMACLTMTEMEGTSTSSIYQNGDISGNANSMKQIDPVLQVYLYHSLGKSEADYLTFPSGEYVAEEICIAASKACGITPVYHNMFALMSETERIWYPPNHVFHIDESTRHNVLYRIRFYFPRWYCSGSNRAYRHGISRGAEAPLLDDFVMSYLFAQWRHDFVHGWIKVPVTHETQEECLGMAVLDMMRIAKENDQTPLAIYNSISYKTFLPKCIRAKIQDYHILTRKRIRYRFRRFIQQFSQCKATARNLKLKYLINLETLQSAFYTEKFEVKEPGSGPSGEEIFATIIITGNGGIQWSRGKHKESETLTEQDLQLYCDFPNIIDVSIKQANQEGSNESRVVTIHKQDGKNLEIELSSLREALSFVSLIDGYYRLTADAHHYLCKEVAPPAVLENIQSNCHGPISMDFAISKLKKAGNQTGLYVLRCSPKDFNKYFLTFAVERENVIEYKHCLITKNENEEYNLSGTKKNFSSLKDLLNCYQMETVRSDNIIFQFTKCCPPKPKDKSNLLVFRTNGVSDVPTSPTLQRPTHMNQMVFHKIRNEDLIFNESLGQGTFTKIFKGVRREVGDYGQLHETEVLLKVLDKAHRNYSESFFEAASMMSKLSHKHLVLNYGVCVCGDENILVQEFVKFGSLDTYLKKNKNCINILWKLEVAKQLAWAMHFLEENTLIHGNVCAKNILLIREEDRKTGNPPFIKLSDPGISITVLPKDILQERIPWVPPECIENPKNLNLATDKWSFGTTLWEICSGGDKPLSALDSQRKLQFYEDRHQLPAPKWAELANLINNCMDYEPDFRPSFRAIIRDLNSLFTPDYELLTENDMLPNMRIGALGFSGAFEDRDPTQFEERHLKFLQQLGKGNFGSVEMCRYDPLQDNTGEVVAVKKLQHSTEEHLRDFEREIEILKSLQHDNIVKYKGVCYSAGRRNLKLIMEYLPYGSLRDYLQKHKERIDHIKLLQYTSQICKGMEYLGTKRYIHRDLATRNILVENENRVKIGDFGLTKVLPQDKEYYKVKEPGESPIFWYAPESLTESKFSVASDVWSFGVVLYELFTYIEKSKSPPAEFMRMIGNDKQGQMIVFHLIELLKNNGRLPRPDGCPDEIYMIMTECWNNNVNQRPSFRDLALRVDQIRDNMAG", "test": "Inhibition of recombinant JAK2 (unknown origin) after 120 mins in presence of [33P]ATP"}}, "note": "Calls of active or inactive are those of the source. The rule behind the calls is not given here."}
{"smiles": "COC(=O)c1ccc2c(c1)C(=N\\OCCN1CCNCC1)/C(=C1/C(=O)Nc3c1cccc3C(F)(F)F)N2", "values": [{"measurement": "Activity", "setting": "KCL-22 [1]", "result": "inactive"}, {"measurement": "Activity", "setting": "KCL-22 [2]", "result": "inactive"}]}
{"smiles": "O=C1Nc2c(cccc2C(F)(F)F)/C1=C1/Nc2ccc(-c3nnn[nH]3)cc2/C1=N\\O", "values": [{"measurement": "Activity", "setting": "KCL-22 [1]", "result": "inactive"}, {"measurement": "Activity", "setting": "KCL-22 [2]", "result": "inactive"}]}
{"smiles": "O=C1Nc2c(cccc2C(F)(F)F)/C1=C1/Nc2ccccc2C1=O", "values": [{"measurement": "Activity", "setting": "KCL-22 [1]", "result": "inactive"}, {"measurement": "Activity", "setting": "KCL-22 [2]", "result": "inactive"}]}
{"smiles": "O=C1Nc2c(Br)cccc2/C1=C1/Nc2ccc(/C=N/O)cc2/C1=N\\O", "values": [{"measurement": "Activity", "setting": "KCL-22 [1]", "result": "inactive"}, {"measurement": "Activity", "setting": "KCL-22 [2]", "result": "inactive"}]}
{"smiles": "O=C1Nc2cc(Br)ccc2/C1=C1/Nc2ccccc2/C1=N\\O", "note": "[6BIO]", "values": [{"measurement": "viability at 1 µM", "setting": "KCL-22 [3]", "result": "> 50", "unit": "%"}, {"measurement": "viability at 1 µM", "setting": "KCL-22 [4]", "result": "> 50", "unit": "%"}]}
{"smiles": "O=C1Nc2c(cccc2C(F)(F)F)/C1=C1/Nc2cc(C(=O)O)ccc2/C1=N\\OCCN1CCNCC1", "values": [{"measurement": "Activity", "setting": "KCL-22 [1]", "result": "inactive"}, {"measurement": "Activity", "setting": "KCL-22 [2]", "result": "inactive"}]}
{"smiles": "CC(=O)O/N=C1/C(=C2/C(=O)Nc3cc(Br)c([N+](=O)[O-])cc32)Nc2ccccc21", "values": [{"measurement": "Activity", "setting": "KCL-22 [1]", "result": "inactive"}, {"measurement": "Activity", "setting": "KCL-22 [2]", "result": "inactive"}]}
{"smiles": "COC(=O)c1ccc2c(c1)C(=O)/C(=C1/C(=O)Nc3c1cccc3C(F)(F)F)N2", "values": [{"measurement": "Activity", "setting": "KCL-22 [1]", "result": "inactive"}, {"measurement": "Activity", "setting": "KCL-22 [2]", "result": "inactive"}]}
{"smiles": "COCCN1CCN(CCO/N=C2/C(=C3/C(=O)Nc4cc(Br)ccc43)Nc3ccccc32)CC1", "note": "[listing 1 of 2 here]", "values": [{"measurement": "IC50", "setting": "[5]", "result": 3.9, "unit": "nM"}, {"measurement": "IC50", "setting": "Aurora kinase A", "result": "> 10000", "unit": "nM"}, {"measurement": "IC50", "setting": "[6]", "result": "> 10000", "unit": "nM"}, {"measurement": "viability at 1 µM", "setting": "KCL-22 [3]", "result": "< 50", "unit": "%"}, {"measurement": "viability at 1 µM", "setting": "KCL-22 [4]", "result": "> 50", "unit": "%"}, {"measurement": "IC50", "setting": "[7]", "result": 3440, "unit": "nM"}, {"measurement": "IC50", "setting": "[8]", "result": "> 10000", "unit": "nM"}]}
{"smiles": "COC(=O)c1ccc2c(c1)C(=O)/C(=C1/C(=O)Nc3c(Br)cccc31)N2", "values": [{"measurement": "Activity", "setting": "KCL-22 [1]", "result": "inactive"}, {"measurement": "Activity", "setting": "KCL-22 [2]", "result": "inactive"}]}
{"smiles": "CN1C(=O)/C(=C2\\Nc3ccccc3\\C2=N/O)c2cccc(Cl)c21", "values": [{"measurement": "Activity", "setting": "KCL-22 [1]", "result": "inactive"}, {"measurement": "Activity", "setting": "KCL-22 [2]", "result": "inactive"}]}
{"smiles": "O=C1Nc2c(cccc2C(F)(F)F)/C1=C1/Nc2ccc(-c3nnn[nH]3)cc2C1=O", "values": [{"measurement": "Activity", "setting": "KCL-22 [1]", "result": "inactive"}, {"measurement": "Activity", "setting": "KCL-22 [2]", "result": "inactive"}]}
{"smiles": "O=C1Nc2c(Br)cccc2/C1=C1/Nc2ccc(/C=N/O)cc2C1=O", "values": [{"measurement": "Activity", "setting": "KCL-22 [1]", "result": "inactive"}, {"measurement": "Activity", "setting": "KCL-22 [2]", "result": "inactive"}]}
{"smiles": "N#Cc1ccc2c(c1)C(=N\\O)/C(=C1/C(=O)Nc3c1cccc3C(F)(F)F)N2", "values": [{"measurement": "Activity", "setting": "KCL-22 [1]", "result": "inactive"}, {"measurement": "Activity", "setting": "KCL-22 [2]", "result": "inactive"}]}
{"smiles": "O=C1Nc2ccccc2/C1=C1/Nc2ccccc2C1=O", "values": [{"measurement": "Activity", "setting": "KCL-22 [1]", "result": "inactive"}, {"measurement": "Activity", "setting": "KCL-22 [2]", "result": "inactive"}]}
{"smiles": "O=C1Nc2c(Br)cccc2/C1=C1/Nc2ccccc2/C1=N\\OCCN1CCNCC1", "values": [{"measurement": "Activity", "setting": "KCL-22 [1]", "result": "inactive"}, {"measurement": "Activity", "setting": "KCL-22 [2]", "result": "inactive"}]}
{"smiles": "O=C1Nc2c(Br)cccc2/C1=C1/Nc2cc(C(=O)O)ccc2/C1=N\\OCCN1CCNCC1", "values": [{"measurement": "Activity", "setting": "KCL-22 [1]", "result": "inactive"}, {"measurement": "Activity", "setting": "KCL-22 [2]", "result": "inactive"}]}
{"smiles": "O=C1Nc2cc(Br)ccc2/C1=C1/Nc2ccccc2/C1=N\\OCCN1CCN(CCOCCO)CC1", "values": [{"measurement": "IC50", "setting": "[5]", "result": 0.83, "unit": "nM"}, {"measurement": "IC50", "setting": "Aurora kinase A", "result": 14.9, "unit": "nM"}, {"measurement": "IC50", "setting": "[6]", "result": 5160, "unit": "nM"}, {"measurement": "Activity", "setting": "KCL-22 [3]", "result": ">50", "unit": "%"}, {"measurement": "Activity", "setting": "KCL-22 [4]", "result": ">50", "unit": "%"}, {"measurement": "IC50", "setting": "[7]", "result": 34.1, "unit": "nM"}, {"measurement": "IC50", "setting": "[8]", "result": "> 10000", "unit": "nM"}]}
{"smiles": "O=C1Nc2c(Br)cccc2/C1=C1/Nc2ccccc2/C1=N\\O", "values": [{"measurement": "Activity", "setting": "KCL-22 [1]", "result": "inactive"}, {"measurement": "Activity", "setting": "KCL-22 [2]", "result": "inactive"}]}
{"smiles": "Cc1cc2c(cc1Br)NC(=O)/C2=C1\\Nc2ccccc2C1=O", "values": [{"measurement": "Activity", "setting": "KCL-22 [1]", "result": "inactive"}, {"measurement": "Activity", "setting": "KCL-22 [2]", "result": "inactive"}]}
{"smiles": "CN1C(=O)/C(=C2\\Nc3ccccc3\\C2=N/OCCN2CCNCC2)c2cccc(Br)c21", "values": [{"measurement": "Activity", "setting": "KCL-22 [1]", "result": "inactive"}, {"measurement": "Activity", "setting": "KCL-22 [2]", "result": "inactive"}]}
{"smiles": "CN1C(=O)/C(=C2\\Nc3ccccc3\\C2=N/O)c2ccc(Br)cc21", "values": [{"measurement": "viability at 1 µM", "setting": "KCL-22 [3]", "result": "> 50", "unit": "%"}, {"measurement": "viability at 1 µM", "setting": "KCL-22 [4]", "result": "> 50", "unit": "%"}]}
{"smiles": "COC(=O)c1ccc2c(c1)NC(=C1\\C(=O)Nc3c(Br)cccc31)/C2=N/OCCN1CCNCC1", "values": [{"measurement": "Activity", "setting": "KCL-22 [1]", "result": "inactive"}, {"measurement": "Activity", "setting": "KCL-22 [2]", "result": "inactive"}]}
{"smiles": "COCCN1CCN(CCO/N=C2/C(=C3/C(=O)Nc4cc(Br)ccc43)Nc3ccccc32)CC1", "note": "[listing 2 of 2 here]", "values": [{"measurement": "IC50", "setting": "[5]", "result": 1.7, "unit": "nM"}, {"measurement": "IC50", "setting": "Aurora kinase A", "result": 330, "unit": "nM"}, {"measurement": "IC50", "setting": "[6]", "result": "> 10000", "unit": "nM"}, {"measurement": "Activity", "setting": "KCL-22 [3]", "result": "<50", "unit": "%"}, {"measurement": "Activity", "setting": "KCL-22 [4]", "result": ">50", "unit": "%"}, {"measurement": "IC50", "setting": "[7]", "result": 468, "unit": "nM"}, {"measurement": "IC50", "setting": "[8]", "result": "> 10000", "unit": "nM"}]}
{"smiles": "Nc1cc2c(cc1Br)NC(=O)/C2=C1\\Nc2ccccc2\\C1=N/O", "values": [{"measurement": "Activity", "setting": "KCL-22 [1]", "result": "inactive"}, {"measurement": "Activity", "setting": "KCL-22 [2]", "result": "inactive"}]}
{"smiles": "CC(=O)O/N=C1/C(=C2/C(=O)Nc3cc(Br)ccc32)Nc2ccccc21", "note": "[6-BROMOINDIRUBIN-3'-ACETOXIME]", "values": [{"measurement": "viability at 1 µM", "setting": "KCL-22 [3]", "result": "> 50", "unit": "%"}, {"measurement": "viability at 1 µM", "setting": "KCL-22 [4]", "result": "> 50", "unit": "%"}]}
